Cl transport mod = KCC2 (human) Cl- transport modulation; KCC2 cells, thallium flux FluoZin-2 fluorescence; B-score of Tl+ flux slope (higher = more flux/activation; lower = inhibition) at 10 µM; 190,000 compounds, 2.2% hits; AID 1456;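 active = thallium flux slope and its plate-corrected score both differing from the plate sample mean at a set confidence after two filtering rounds, in either direction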;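 note: slope of fluorescence scaled to starting intensity during 10 to 20 s after thallium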
PMI act satM6P = PMI (human) activation, high substrate. P34949. coupled PMI enzyme assay, resazurin fluorescence, 20 min; hits give high values; 1 = untreated enzyme, 0 = substrate-free blank. activation factor at 20 µM. 190,000 compounds, 0.34% hits. AID 1216;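 active = activation factor of 2 or more at 20 µM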
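Test system: human PMI in coupled enzyme assay; Input: PMI at 15 ng/mL final; Medium: HEPES buffer, pH 7.4; Schedule: 20 min incubation at room temperature; Technique: resorufin fluorescence at Ex 544/Em 590 nm; Compound: 20 µM single dose; Probe or stimulus: Near-saturating mannose-6-phosphate, 1.0 mM.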
ROMK mod = human ROMK K+ channel modulation, primary screen; P48048; Tet-inducible ROMK, thallium flux fluorescence; actives lie on both sides; B-score at 10 µM; 130,000 compounds, 2% hits;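 active = signal ratio slope over the read window, or its plate-corrected B-score, at least 3 SD from the plate mean, either direction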;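 note: B-score of the F/F0 ratio slope over 7 to 12 s after thallium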
ABCG2 block = inhibitors of human ABCG2 transporter, ABCB1 counter-screen | Q9UNQ0 | IgMXP3 cells, JC-1 efflux, flow cytometry | inhibition, % at 6.6 µM | 190,000 compounds, 0.1% hits;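 active = inhibition above 80%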
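System: two drug-resistant human cell lines, ABCG2 and ABCB1; controls: nicardipine high and DMSO low controls; times: 10 min exposure at 25 °C with rotation, no wash; detection: flow cytometry of retained JC-1 fluorescence; read-out basis: percent efflux inhibition, scaled nicardipine 100% to DMSO 0%; doses: one concentration, 6.6 µM final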
ABCB1 block = blocks JC-1 efflux by human ABCB1 transporter; P08183; CCRF-Adr cells, flow cytometry; inhibition, % at 6.6 µM; 190,000 compounds, 0.067% hits; AID 1326; in the data active = inhibition above about 40%;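 note: higher value means more JC-1 retained so stronger ABCB1 efflux block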
PMI act = activators of human phosphomannose isomerase | P34949 | purified human PMI, coupled resazurin fluorescence, 20 min; hits give high values; 1 = vehicle control, 0 substrate-free wells | activation factor at 20 µM | 190,000 compounds, 0.005% hits | AID 1214;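 active = activation factor of 2 or more at 20 µM, relative to plate controls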
KCC2 secondary = KCC2 (human) modulation, secondary assay; shares compounds with Cl transport mod; HEK293-KCC2, thallium flux, FluoZin2 fluorescence; hits give high values; normalised thallium flux (F/F0 slope) at 10 µM; 3,700 compounds, 15% hits;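 active = thallium flux slope above the same plate's solvent-only control mean plus 3 SD; inconclusive = the two replicate wells disagree; inactive = no significant difference from solvent-only control wells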
KCC2 bumet counter = bumetanide-insensitive thallium flux in KCC2 cells with ouabain, counter-screen | normalized thallium flux at 10 µM | AID 1714 | HEK293-KCC2 + bumetanide/ouabain, thallium flux FluoZin2; hits give high values | shares compounds with Cl transport mod | 3,700 compounds, 49% hits;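 active = thallium entry rate above the same plate's blocked-transporter control wells by more than 3 SD; inconclusive = the two repeat wells disagree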;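 note: raw slope of fluorescence over initial fluorescence between 10 and 20 s after thallium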
KCC2 sec2 = confirmation of human KCC2 transport modulators | shares compounds with Cl transport mod | HEK293-KCC2, thallium flux FluoZin2 fluorescence; actives lie on both sides; F/F0 rise rate, 10–20 s post-thallium | normalized thallium flux at 10 µM | 3,700 compounds, 23% hits;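 active = thallium flux slope more than 3 SD above or below the plate's solvent-only control mean, mostly below; inconclusive = the two repeat wells disagreed; inactive = no significant shift from solvent-only controls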
HEK counter1 = counter-screen for KCC2 modulators: effect in parental HEK293 cells. AID 1716. thallium flux FluoZin2, ouabain; baseline-ratio fluorescence slope, 10–20 s after thallium. 3,700 compounds, 46% hits. thallium flux rate (normalised fluorescence) at 10 µM. shares compounds with Cl transport mod;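 active = thallium flux rate significantly above the same plate's solvent-only control wells, beyond their mean plus 3 SD; inconclusive = the two replicate wells gave conflicting results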
KCC2 retest ouab = KCC2 (human) modulation, ouabain retest; HEK293-KCC2, thallium flux FluoZin2 fluorescence; bidirectional: low = inhibitor, high = activator; AID 1717; raw Tl+ flux slope (below DMSO = inhibition, above = activation) at 10 µM; 3,700 compounds, 48% hits; shares compounds with Cl transport mod;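 active = thallium flux slope beyond 3 SD from same-plate DMSO control mean in most replicates, usually higher, sometimes lower; inconclusive = repeat tests gave conflicting results; inactive = no significant difference from controls in most replicates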;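 note: slope of initial-normalized fluorescence between seconds 10 and 20 after thallium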
HEK293 Tl flux2 = counter-screen for KCC2 modulators: effect in parental HEK293 cells; thallium flux slope at 10 µM; 3,700 compounds, 33% hits; thallium flux FluoZin-2 fluorescence slope; shares compounds with Cl transport mod; AID 1718;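 active = thallium flux slope above the same plate's solvent-control mean plus 3 SD in both duplicate wells; inconclusive = duplicate wells that disagreed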;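 note: run without ouabain in cells lacking the KCC2 cotransporter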
A number is an active result; n = inactive; u = inconclusive; x = not tested or not shown. Hits are enriched below; roughly 3.3% of the tested compounds scored in any of these assays.

SMILES | Cl transport mod | PMI act satM6P | ROMK mod | ABCG2 block | ABCB1 block | PMI act | KCC2 secondary | KCC2 bumet counter | KCC2 sec2 | HEK counter1 | KCC2 retest ouab | HEK293 Tl flux2
COc1ccc(NC(=O)C2CC(=O)N=C(N)S2)cc1 (configuration not stated) | n | n | n | n | n | n | x | x | x | x | x | x
CC(c1ccccc1)N1CCN(C(=O)CCl)CC1 (configuration not stated) | n | n | n | n | n | n | x | x | x | x | x | x
CCOC(=O)N1CCN(CC(=O)Nc2ccc([N+](=O)[O-])cc2C(=O)Nc2ccccc2F)CC1 | n | n | x | n | n | n | x | x | x | x | x | x
O=C(Nc1ncc2c(n1)-c1ccccc1CC2)c1cccc(Cl)c1 | -4.4 | n | x | n | n | n | n | n | 0.022 | n | 0.013 | n
Cc1oc2cc3c(C(=O)N4CCN(c5ccccc5)CC4)c(C)oc3cc2c1C(=O)N1CCN(c2ccccc2)CC1 | n | x | n | x | x | x | x | x | x | x | x | x
COc1ccccc1C(=O)NNC1=C(C(=O)C(F)(F)F)CCC1 | 4.9 | n | x | n | n | n | n | 0.0444 | 0.0428 | 0.0378 | 0.041 | 0.0356
CC1(C(=O)OCC(=O)c2c[nH]c3ccccc23)CC1(Cl)Cl (configuration not stated) | -2.5 | n | n | n | n | n | n | n | n | n | 0.016 | n
COc1ccc(S(=O)(=O)Nc2ccccc2OC)cc1NC(=O)c1cc2ccccc2oc1=O | n | n | x | n | n | n | x | x | x | x | x | x
CN(C)S(=O)(=O)c1cccc(NC(=O)CSc2ncnc3ccccc23)c1 | n | x | x | x | x | x | x | x | x | x | x | x
NS(=O)(=O)c1ccc(NNC(=O)c2ccccc2C(=O)O)cc1 | n | x | n | x | x | x | x | x | x | x | x | x
O=C(CN1C2=NCCN2c2ccccc21)c1ccc(Br)s1 | n | n | x | n | n | n | x | x | x | x | x | x
CCN(CC)c1ccc(C=C2C(=O)OC3(CCCCC3)OC2=O)cc1 | n | n | n | n | n | n | x | x | x | x | x | x
O=C1OCCC1Sc1nc2ccccc2c(=O)n1Cc1ccc(F)cc1 (configuration not stated) | 38.5 | n | n | n | n | n | 0.0248 | 0.139 | u | 0.0616 | 0.0973 | 0.0327
Cc1ccc(S(=O)(=O)/C(C#N)=C/c2c(N3CC(C)OC(C)C3)nc3c(C)cccn3c2=O)cc1 (configuration not stated) | n | n | n | n | n | n | x | x | x | x | x | x
CCOC(=O)N1CCN(C(=S)Nc2cccc(C)c2)CC1 | n | n | x | n | n | n | x | x | x | x | x | x
O=C(CSc1nnnn1-c1ccccc1)Nc1nsc(-c2ccc(Cl)cc2)n1 | n | n | x | n | n | n | x | x | x | x | x | x
NC(=S)Nc1ncc(C(F)(F)F)cc1Cl | 16 | n | n | n | n | n | n | 0.059 | 0.047 | 0.036 | 0.047 | 0.039
CCCN1C/C(=C/c2ccc3c(c2)OCO3)C(=O)/C(=C/c2ccc3c(c2)OCO3)C1 | n | n | x | n | n | n | x | x | x | x | x | x
CC(/C=C/c1ccc2c(c1)OCO2)=N/NC(=O)c1ccncc1 | n | x | n | x | x | x | x | x | x | x | x | x
O=C(NCCOc1ccccc1F)c1ccccc1SCc1ccc(F)cc1 | -6.24 | n | n | n | n | n | n | n | 0.0221 | n | 0.0122 | n
COc1ccc2c(-c3ccccc3)cc(SC(C)C(N)=O)nc2c1 (configuration not stated) | 5.47 | n | n | n | n | n | n | 0.00805 | n | 0.0143 | n | u
O=C(O)COC(=O)C1C(c2ccccc2)C(C(=O)O)C1c1ccccc1 (configuration not stated) | n | n | n | n | n | n | x | x | x | x | x | x
Cn1c(=O)c2c3c(sc2n2c(SCC(=O)c4ccc(Cl)cc4)nnc12)COC(C)(C)C3 | x | x | n | x | x | x | x | x | x | x | x | x
CN1C(=O)C(N=Nc2ccccc2C(=O)O)N(C)C1=S (configuration not stated) | -4.73 | n | n | n | n | n | n | 0.00168 | u | 0.00541 | 0.0146 | n
Oc1ccc(-c2nc3c4c(ncn3n2)-c2ccccc2CC42CCCC2)cc1 | n | n | n | n | n | n | x | x | x | x | x | x
SMILES | Cl transport mod | PMI act satM6P | ROMK mod | ABCG2 block | ABCB1 block | PMI act | KCC2 secondary | KCC2 bumet counter | KCC2 sec2 | HEK counter1 | KCC2 retest ouab | HEK293 Tl flux2
CCC(Sc1ncnc2sc(C)c(C)c12)C(=O)OC (configuration not stated) | x | n | n | n | n | n | 0.026 | 0.056 | 0.046 | 0.042 | 0.044 | 0.036
CC(c1ccccc1)n1c(-c2cccs2)nc2c(c(=O)c3ccccc3n2C)c1=O (configuration not stated) | -3.6 | x | x | x | x | x | n | n | n | 0.00568 | n | n
NN/C(=C\[N+](=O)[O-])Nc1ccc(Cl)cc1 | 6.7 | 2 | n | n | n | n | n | 0.0228 | n | 0.00999 | n | n
O=C(O)CC/C(=C\c1ccc(N2CCOCC2)c([N+](=O)[O-])c1)c1nc2ccccc2s1 | -8.5 | n | n | n | n | n | n | n | 0.021 | n | u | n
O=C(CCCN1C(=O)/C(=C/c2ccccc2Cl)SC1=S)NNC(=O)c1cccnc1 | -4.91 | x | x | x | x | x | n | n | n | n | 0.0165 | n
Cc1nn2c([nH]c(=O)c3ccccc32)c1C=O | 3.39 | n | x | n | n | n | n | 0.01 | n | u | u | n
O=C(/C=C/c1ccc(Cl)cc1)Nc1nccs1 | n | n | n | n | n | n | x | x | x | x | x | x
COC(=O)c1ccc(C23CC4(C2)[C@H](CN(C)[C@@H]4c2ccccc2)C3c2ccc(Cl)nc2)cc1 (some centres not stated) | n | x | x | x | x | x | x | x | x | x | x | x
CCCCn1c(N2CCC(Cc3ccccc3)CC2)nc2c1c(=O)[nH]c(=O)n2C | -4.85 | n | x | n | n | n | n | n | n | u | u | n
COc1ccc(OC)c(-c2csc(NC(=O)c3ccc4c(c3)OCO4)n2)c1 | 6.7 | n | n | n | n | n | n | n | n | n | n | n
C#CCONC(=O)c1cc(OCC(F)(F)F)ccc1OCC(F)(F)F | n | n | x | n | n | n | x | x | x | x | x | x
O=C(CSc1nnnn1-c1ccccc1)Nc1nsc(-c2ccccc2)n1 | -6.3 | n | x | n | n | n | n | n | 0.0242 | n | n | n
O=C(C1CCN(S(=O)(=O)c2cccc3nsnc23)CC1)N1CCc2ccccc2C1 | -6.02 | n | x | n | n | n | n | n | 0.0232 | n | 0.0152 | n

From PubChem
